# In ChEMBL document CHEMBL2439952, “Synthesis and anti-Trypanosoma cruzi activity of naphthoquinone-containing triazoles: electrochemical studies on the effects of the quinoidal moiety” (Bioorg Med Chem, 2013):
# Key:
# [1] = tested on: Trypanosoma cruzi; assay: Antitrypanosomal activity against trypomastigote form of Trypanosoma cruzi Y assessed as parasite growth inhibition after 24 hrs by Neubauer cell counting method; assay type: functional, organism-based
# [2] = tested on: Trypanosoma cruzi; assay: Potency index, ratio of benznidazole IC50 to compound IC50 for trypomastigote form of Trypanosoma cruzi Y; assay type: functional
# [3] = Selectivity index, ratio of LC50 for mouse HMC to IC50 for trypomastigote form of Trypanosoma cruzi Y
# In short: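 Ratio of 24 h LC50 to 24 h IC50. The LC50 came from PrestoBlue on primary mouse embryo heart muscle cells. The IC50 came from Y strain bloodstream trypomastigotes taken at peak parasitaemia from infected albino mice, isolated by differential centrifugation, and held at 10^7 cells/mL in DME with 10% mouse blood. DMSO was at most 0.5%.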
# [4] = Cytotoxicity against mouse HMC after 24 hrs by PrestoBlue staining-based assay; details: mouse HMC cells, read-out: LC50
# In short: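 Primary heart muscle cells from 18-day-old mouse embryo hearts, dissociated with trypsin and collagenase in PBS pH 7.2. Seeded at 6x10^4 cells/well in RPMI-1640 (pH 7.2), 10% FBS, 2 mM glutamine, 24 h, 37°C. Treated 24 h at 37°C in phenol-red-free supplemented medium. PrestoBlue 5 h, read at 570 and 600 nm. LC50 = concentration damaging 50% of cells versus untreated.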
IC50 [1] [µM],SMILES,further results
> 1500,CC1(C)Oc2c(c3nc4ccccc4nc3c3ccccc23)C1n1cc(-c2ccccc2)nn1 (stereo not given),
318,CC1(C)CC(N=[N+]=[N-])C2=C(O1)C(=O)c1ccccc1C2=O (stereo not given),
> 4000,O=C1C(Br)=C(NCc2cn(CN3C(=O)c4ccccc4C3=O)nn2)C(=O)c2ccccc21,
> 1500,CC1(C)OC2=C(C(=O)c3ccccc3C2=O)C1n1cc(C2CCCCC2)nn1 (stereo not given),
> 2000,CCCCCCc1cn(C2C3=C(OC2(C)C)C(=O)c2ccccc2C3=O)nn1 (stereo not given),
> 4000,CCCCCc1cn(C2CC(C)(C)OC3=C2C(=O)c2ccccc2C3=O)nn1 (stereo not given),
> 4000,O=C1C=C(NCc2cn(-c3cccc([N+](=O)[O-])c3)nn2)C(=O)c2ccccc21,
> 4000,CC1(C)Oc2c(c3nccnc3c3ccccc23)C1n1cc(-c2ccccc2)nn1 (stereo not given),
> 4000,CCC(C)(O)c1cn(C2C3=C(OC2(C)C)C(=O)c2ccccc2C3=O)nn1 (stereo not given),
> 4000,O=C1C(Br)=C(NCc2cn(-c3cccc([N+](=O)[O-])c3)nn2)C(=O)c2ccccc21,
> 4000,O=C1C=C(NCc2cn(CCCCN3C(=O)c4ccccc4C3=O)nn2)C(=O)c2ccccc21,
> 4000,O=C1C=C(NCc2cn(CN3C(=O)c4ccccc4C3=O)nn2)C(=O)c2ccccc21,
> 4000,O=C1C=C(NCc2cn(CCCN3C(=O)c4ccccc4C3=O)nn2)C(=O)c2ccccc21,
> 4000,O=C1C(Br)=C(NCc2cn(CCN3C(=O)c4ccccc4C3=O)nn2)C(=O)c2ccccc21,
> 4000,O=C1C(Cl)=C(NCc2cn(CCN3C(=O)c4ccccc4C3=O)nn2)C(=O)c2ccccc21,
> 4000,CC1(C)OC2=C(C(=O)c3ccccc3C2=O)C1n1cc(-c2ccccc2)nn1 (stereo not given),
> 500,CCC(C)(O)c1cn(C2CC(C)(C)OC3=C2C(=O)c2ccccc2C3=O)nn1 (stereo not given),
> 3200,CC1(C)OC2=C(C(=O)/C(=N\O)c3ccccc32)C1n1cc(-c2ccccc2)nn1 (stereo not given),
17.3,CC1(C)OC2=C(C(=O)C(=O)c3ccccc32)C1n1cc(-c2ccccc2)nn1 (stereo not given),
> 4000,O=C1C=C(NCc2cn(CCN3C(=O)c4ccccc4C3=O)nn2)C(=O)c2ccccc21,
> 4000,O=C1C(Cl)=C(NCc2cn(CCCN3C(=O)c4ccccc4C3=O)nn2)C(=O)c2ccccc21,
> 2000,CC1(C)CC(n2cc(C3CCCCC3)nn2)C2=C(O1)C(=O)c1ccccc1C2=O (stereo not given),
> 4000,O=C1C(Cl)=C(NCc2cn(CN3C(=O)c4ccccc4C3=O)nn2)C(=O)c2ccccc21,
> 4000,O=C1C(Br)=C(NCc2cn(CCCN3C(=O)c4ccccc4C3=O)nn2)C(=O)c2ccccc21,

SMILES,IC50 [1] [µM],further results
CC1(C)OC2=C(C(=O)C(=O)c3ccccc32)C1n1cc(CNC2=C(Cl)C(=O)c3ccccc3C2=O)nn1 (stereo not given),8.2,Ratio IC50 [2]: 12; Ratio LC50/IC50 [3]: 34.3; CC50 at 24 h [4]: 282 µM
CC1(C)OC2=C(C(=O)C(=O)c3ccccc32)C1n1cc(CNC2=C(Br)C(=O)c3ccccc3C2=O)nn1 (stereo not given),6.8,Ratio IC50 [2]: 15; Ratio LC50/IC50 [3]: 9.3; CC50 at 24 h [4]: 63.1 µM
CC1(C)OC2=C(C(=O)C(=O)c3ccccc32)C1n1cc(CNC2=CC(=O)c3ccccc3C2=O)nn1 (stereo not given),80.8,Ratio LC50/IC50 [3]: < 1.5; CC50 at 24 h [4]: < 125 µM
